Experiments:
Plasmodium berghei [1] = assay: Antimalarial activity against Plasmodium berghei infected in Swiss Webster mouse assessed as mouse survival rate at 1.1 mg/kg administered once daily via oral gavage for 4 consecutive days beginning 1 hr after infection measured on day 6 post infection relative to control; format: functional
Summary of the method: (§1)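 Mice given an intraperitoneal injection of P. berghei-infected erythrocytes taken from a previously infected animal. Oral dosing once daily for 4 consecutive days, starting 1 h after infection. Vehicle: polyethylene glycol 300/propylene glycol/water (weight ratio 55/25/20). Percent survival recorded daily from day 4 to day 20. Chloroquine 30 mg/kg and vehicle-only groups served as controls.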

Lymphocyte [2] = assay: Genotoxicity in human lymphocytes at 0.5 to 355 ug/mL after 3 to 28 hrs in absence of rat liver S9 fraction by micronucleus assay; format: toxicity, cell-based
Plasmodium berghei [3] = assay: Antimalarial activity against Plasmodium berghei infected in Swiss Webster mouse assessed as mouse survival rate at 0.3 mg/kg administered once daily via oral gavage for 4 consecutive days beginning 1 hr after infection measured on day 7 post infection relative to control; format: functional; summary of the method: as §1
Plasmodium berghei [4] = assay: Antimalarial activity against Plasmodium berghei infected in Swiss Webster mouse assessed as mouse survival rate at 3 mg/kg administered once daily via oral gavage for 4 consecutive days beginning 1 hr after infection measured on day 7 post infection relative to control; format: functional
Summary of the method: (§2)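 P. berghei-infected erythrocytes taken from a previously infected mouse were injected intraperitoneally. Oral dosing, once daily for 4 consecutive days, began 1 h after infection, in polyethylene glycol 300/propylene glycol/water (55/25/20 by weight). Chloroquine at 30 mg/kg was the positive control, with a vehicle-only group. Percent survival was recorded daily from day 4 to day 20.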

Plasmodium berghei [5] = assay: Antimalarial activity against Plasmodium berghei infected in Swiss Webster mouse assessed as mouse survival rate at 0.3 mg/kg administered once daily via oral gavage for 4 consecutive days beginning 1 hr after infection measured on day 5 post infection relative to control; format: functional; summary of the method: as §1
Plasmodium berghei [6] = assay: Antimalarial activity against Plasmodium berghei infected in Swiss Webster mouse assessed as mouse survival rate at 3 mg/kg administered once daily via oral gavage for 4 consecutive days beginning 1 hr after infection measured on day 5 post infection relative to control; format: functional; summary of the method: as §2
Plasmodium berghei [7] = assay: Antimalarial activity against Plasmodium berghei infected in Swiss Webster mouse assessed as mouse survival rate at 3 mg/kg administered once daily via oral gavage for 4 consecutive days beginning 1 hr after infection measured on day 6 post infection relative to control; format: functional; summary of the method: as §2
Plasmodium berghei [8] = assay: Antimalarial activity against Plasmodium berghei infected in Swiss Webster mouse assessed as mouse survival rate at 11 mg/kg administered once daily via oral gavage for 4 consecutive days beginning 1 hr after infection measured on day 11 post infection relative to control; format: functional; summary of the method: as §1
Salmonella typhimurium [9] = assay: Genotoxicity in Salmonella typhimurium TA1535 assessed as number of revertants per plate at 500 ug/plate in absence of rat liver S9 fraction by Ames test (reference value: 10 +/- 3); format: toxicity; details: salmonella enterica subsp. enterica serovar typhimurium
[10] = Oral bioavailability in Beagle dog at 5 mg/kg by HPLC/MS analysis; format: ADME, organism-based, Canis lupus familiaris; details: in vivo
Summary of the method: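 Female CD-1 mice, male SD rats or beagle dogs given 5 mg/kg by iv injection or oral gavage. Formulation was PEG300/propylene glycol/water 55/25/20, pH 6. Blood samples analysed by HPLC–MS/MS; parameters include AUC0-inf extrapolated to infinity and terminal half-life.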

Lymphocyte [11] = assay: Genotoxicity in human lymphocytes assessed as increase in frequency of micronucleated cells at 355.15 ug/mL after 3 hrs in presence of rat liver S9 fraction by micronucleus assay (reference value: 0.63%); format: toxicity, cell-based; details: s9, 3 h
[12] = Tmax in Beagle dog plasma at 5 mg/kg, po via gavage by HPLC/MS analysis; format: ADME, organism-based, Canis lupus familiaris
Salmonella typhimurium [13] = assay: Genotoxicity in Salmonella typhimurium TA1537 assessed as number of revertants per plate at 150 ug/plate in presence of rat liver S9 fraction by Ames test (reference value: 11 +/- 4); format: toxicity; details: salmonella enterica subsp. enterica serovar typhimurium
Escherichia coli [14] = assay: Genotoxicity in Escherichia coli WP2uvrA assessed as number of revertants per plate at 150 ug/plate in presence of rat liver S9 fraction by Ames test (reference value: 42 +/- 6); format: toxicity
Salmonella typhimurium [15] = assay: Genotoxicity in Salmonella typhimurium TA1535 assessed as number of revertants per plate at 50 ug/plate in absence of rat liver S9 fraction by Ames test (reference value: 10 +/- 3); format: toxicity; details: salmonella enterica subsp. enterica serovar typhimurium
Salmonella typhimurium [16] = assay: Genotoxicity in Salmonella typhimurium TA1537 assessed as number of revertants per plate at 1500 ug/plate in absence of rat liver S9 fraction by Ames test (reference value: 19 +/- 9); format: toxicity; details: salmonella enterica subsp. enterica serovar typhimurium
Salmonella typhimurium [17] = assay: Genotoxicity in Salmonella typhimurium TA100 assessed as number of revertants per plate at 15 ug/plate in absence of rat liver S9 fraction by Ames test (reference value: 154 +/- 9); format: toxicity; details: salmonella enterica subsp. enterica serovar typhimurium
Lymphocyte [18] = assay: Genotoxicity in human lymphocytes assessed as replication index at 355.15 ug/mL after 3 hrs in absence of rat liver S9 fraction by micronucleus assay relative to control; format: toxicity, cell-based
Summary of the method: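 Human lymphocytes exposed for 3 h with or without rat liver S9, or 28 h without S9, with 1% DMSO as vehicle control. Replication index = (binucleated + 2 × multinucleated cells)/total cells. Cytotoxicity (%) = 100 − (RI treated/RI vehicle) × 100.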

Salmonella typhimurium [19] = assay: Genotoxicity in Salmonella typhimurium TA98 assessed as number of revertants per plate at 150 ug/plate in absence of rat liver S9 fraction by Ames test (reference value: 14 +/- 6); format: toxicity; details: salmonella enterica subsp. enterica serovar typhimurium
[20] = Volume of distribution at steady state in Sprague-Dawley rat at 5 mg/kg, iv by HPLC/MS analysis; format: ADME, organism-based; details: in vivo, read-out: Vdss
Plasmodium falciparum = assay: Antimalarial activity against intraerythrocytic stage of Plasmodium falciparum assessed as parasite reduction ratio at 30 times IC50 preincubated for 24 hrs followed by [3H]-hypoxanthine addition measured after 24 hrs by scintillation counting method; format: functional
Summary of the method: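 In vitro P. falciparum parasite reduction ratio assay run at 10×, 30× and 100× IC50. Derived parameters: lag phase (time to maximal killing), PRR (parasites killed per life cycle) and PCT99.9% (time to clear 99.9% of the initial parasite population).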

Salmonella typhimurium [21] = assay: Genotoxicity in Salmonella typhimurium TA1537 assessed as number of revertants per plate at 15 ug/plate in presence of rat liver S9 fraction by Ames test (reference value: 11 +/- 4); format: toxicity; details: salmonella enterica subsp. enterica serovar typhimurium
Lymphocyte [22] = assay: Genotoxicity in human lymphocytes assessed as increase in frequency of micronucleated cells at 160 ug/mL after 28 hrs in absence of rat liver S9 fraction by micronucleus assay (reference value: 0.74%); format: toxicity, cell-based
Salmonella typhimurium [23] = assay: Genotoxicity in Salmonella typhimurium TA100 assessed as number of revertants per plate at 5 ug/plate in absence of rat liver S9 fraction by Ames test (reference value: 154 +/- 9); format: toxicity; details: salmonella enterica subsp. enterica serovar typhimurium
Lymphocyte [24] = assay: Genotoxicity in human lymphocytes assessed as increase in frequency of micronucleated cells at 80 ug/mL after 3 hrs in presence of rat liver S9 fraction by micronucleus assay (reference value: 0.63%); format: toxicity, cell-based; details: s9, 3 h
Lymphocyte [25] = assay: Genotoxicity in human lymphocytes assessed as increase in frequency of micronucleated cells at 160 ug/mL after 3 hrs in absence of rat liver S9 fraction by micronucleus assay (reference value: 0.99%); format: toxicity, cell-based
Escherichia coli [26] = assay: Genotoxicity in Escherichia coli WP2uvrA assessed as number of revertants per plate at 5 ug/plate in absence of rat liver S9 fraction by Ames test (reference value: 45 +/- 9); format: toxicity

**Q.** Which survival at 1.1 mg/kg (Plasmodium berghei [1]) does the source give for `Cc1c(Oc2cnc(C(=O)N3CC(O)(C(F)(F)F)C3)cn2)ccc2c1B(O)OC2` here?
**A.** 100%

**Q.** For `Cc1c(Oc2cnc(C(=O)NCCO)cn2)ccc2c1B(O)OC2`, which Activity (Lymphocyte [2]) is on record?
**A.** Non-Toxic

**Q.** Which survival at 0.3 mg/kg (Plasmodium berghei [3]) does the source give for `Cc1c(Oc2cnc(C(=O)NC(C)CO)cn2)ccc2c1B(O)OC2` (stereo not drawn) here?
**A.** 20%

**Q.** And the survival at 3 mg/kg (Plasmodium berghei [4])?
**A.** 60%

**Q.** What about the survival at 0.3 mg/kg (Plasmodium berghei [5]) of the same compound?
**A.** 20%

**Q.** What about the survival at 3 mg/kg (Plasmodium berghei [6]) of the same compound?
**A.** 60%

**Q.** What about the survival at 3 mg/kg (Plasmodium berghei [7]) of the same compound?
**A.** 60%

**Q.** With `Cc1c(Oc2cnc(C(=O)N3CC(O)(C(C)C)C3)cn2)ccc2c1B(O)OC2` as the compound, how does the survival at 1.1 mg/kg (Plasmodium berghei [1]) read?
**A.** 100%

**Q.** And the survival at 11 mg/kg (Plasmodium berghei [8])?
**A.** 20%

**Q.** Which Activity (Salmonella typhimurium [9]) does the source give for `Cc1c(Oc2cnc(C(=O)N3CC(C)(O)C3)cn2)ccc2c1B(O)OC2` here?
**A.** 5

**Q.** What about the bioavailability [10] of the same compound?
**A.** 127%

**Q.** What about the Activity (Lymphocyte [11]) of the same compound?
**A.** 0.73%

**Q.** And the Tmax [12]?
**A.** 1.2 h

**Q.** And the Activity (Salmonella typhimurium [13])?
**A.** 12

**Q.** What about the Activity (Escherichia coli [14]) of the same compound?
**A.** 53

**Q.** What about the Activity (Salmonella typhimurium [15]) of the same compound?
**A.** 8

**Q.** What about the Activity (Salmonella typhimurium [16]) of the same compound?
**A.** 10

**Q.** What about the Activity (Salmonella typhimurium [17]) of the same compound?
**A.** 126

**Q.** And the Activity (Lymphocyte [18])?
**A.** 7%

**Q.** What about the Activity (Salmonella typhimurium [19]) of the same compound?
**A.** 13

**Q.** What about the Vd [20] of the same compound?
**A.** 0.831 L/kg

**Q.** And the “log(ratio)” value (Plasmodium falciparum)?
**A.** 4.9

**Q.** What about the Activity (Salmonella typhimurium [21]) of the same compound?
**A.** 9

**Q.** And the Activity (Lymphocyte [22])?
**A.** 0.89%

**Q.** And the Activity (Salmonella typhimurium [23])?
**A.** 152

**Q.** What about the Activity (Lymphocyte [24]) of the same compound?
**A.** 0.74%

**Q.** What about the Activity (Lymphocyte [25]) of the same compound?
**A.** 1.18%

**Q.** What about the Activity (Escherichia coli [26]) of the same compound?
**A.** 35

From ChEMBL document CHEMBL4038305, “Benzoxaborole Antimalarial Agents. Part 5. Lead Optimization of Novel Amide Pyrazinyloxy Benzoxaboroles and Identification of a Preclinical Candidate” (J Med Chem, 2017)
